Measured values of several laboratories.
Protocols differ between the studies behind these lines.
Target: Calcium/calmodulin-dependent protein kinase type II subunit alpha (CAMK2A, Homo sapiens, UniProt Q9UQM7)

| SMILES | assay | conditions | endpoint | value |
| --- | --- | --- | --- | --- |
| Cn1c2c(c3ccc(Cl)c(Cl)c31)C(C#N)C1(CCCC1)NC2=O (stereo not shown) | thermal stability, DSF | 10 µM | ΔTm | 0.9 °C |
| Nc1cnc(N2CCc3cc(S(=O)(=O)Nc4c(F)cc(Cl)cc4F)cc(N4CCCC4=O)c32)nc1 | cell-free assay, competition with immobilised ligand | 1 µM | remaining binding | 92% |
| O=C1Nc2ccc(Cl)cc2C1=Cc1cc(Cl)c(O)c(Cl)c1 | cell-free assay | 0.5 µM | remaining signal | 92.9% |
| CC(C)(O)[C@H]1CC[C@H](Nc2ccc3ncc(-c4cccc(C(F)(F)F)c4)n3n2)CC1 | enzyme activity, inhibitor | 1 µM | remaining activity | 80.7% |
| O=C(Nc1cnn(-c2csc(C(=O)NC3COC3)c2)c1)Nc1c(F)cccc1Cl | enzyme activity, inhibitor | 5 µM | remaining activity | 99.4% |
| Cn1c2c(c3ccc(Cl)c(Cl)c31)C(C#N)C1(CCNCC1)NC2=O (racemic) | thermal stability, DSF | 10 µM | ΔTm | 1.2 °C |
| N#CCCc1ccc2c(c1)-c1[nH]c3ccc([N+](=O)[O-])cc3c1CC(=O)N2 | cell-free assay | 0.5 µM | remaining signal | 69.1% |
| Cc1ncc([N+](=O)[O-])n1C(=NO)c1ccccc1C(F)(F)F | enzyme activity, inhibitor | 10 µM | inhibition | 25.3% |
| Cn1c2c(Cl)c(Cl)ccc2c2cn[nH]c(=O)c21 | thermal stability, DSF | 10 µM | ΔTm | 0.8 °C |
| COc1cc2ncnc(Nc3ccc(Oc4ccccc4)c(C)c3C)c2cc1OC | enzyme activity, inhibitor | 1 µM | inhibition | 0% |
| Cc1ccc(NC(=O)c2ccc(CN3CCN(C)CC3)cc2)cc1Nc1nccc(-c2cccnc2)n1 | enzyme activity, inhibitor | 0.5 µM | activity vs control | 100% |
| O=C1CCc2cc(Nc3cc(OC4CCOCC4)c([N+](=O)[O-])cc3Cl)ccc2N1 | cell-free assay, competition with immobilised ligand | 1 µM | remaining binding | 85% |
| CC1(C)NC(=O)c2[nH]c3c(Cl)c(Cl)ccc3c2C1C#N (stereo not shown) | thermal stability, DSF | 10 µM | ΔTm | 1 °C |
| CS(=O)(=O)c1cc(C2(NC(=O)c3cncc4c3cnn4-c3ccc(F)cc3)CC2)ccn1 | cell-free assay, competition with immobilised ligand | 1 µM | remaining binding | 100% |
| CN1CC(Oc2cnc(C#N)cc2-c2ccn3nc(NC(=O)C4CC4)cc3c2)C1 | enzyme activity, inhibitor | 1 µM | inhibition | 6% |
| C[C@@H]1CN(c2cc(-c3n[nH]c4ccc(OC5(C)CC5)cc34)ncn2)C[C@H](C)O1 | cell-free assay, competition with immobilised ligand | 0.1 µM | remaining binding | 100% |
| CSc1nc(C)c(-c2ccnc(Nc3ccc(N4CCOCC4)cc3)c2)[nH]1 | enzyme activity, inhibitor | 10 µM | inhibition | -5.7% |
| CNC(=O)c1ccc(Nc2ncc(C(F)(F)F)c(NCc3nccnc3N(C)S(C)(=O)=O)n2)cc1 | cell-free assay, competition with immobilised ligand | 0.1 µM | remaining binding | 83% |
| Cn1c2c(c3ccc(Cl)c(Cl)c31)C(C#N)C1(CCN(C(=O)OC(C)(C)C)CC1)NC2=O (racemic) | thermal stability, DSF | 10 µM | ΔTm | 0 °C |
| CN1CCN(c2cnc3c(C4CCN(C(=O)c5ccc(OC(F)(F)F)cc5N)CC4)ncnc3c2)CC1 | cell-free assay, competition with immobilised ligand | 1 µM | remaining binding | 69% |
| CS(=O)(=O)CCNCc1ccc(-c2ccc3ncnc(Nc4ccc(OCc5cccc(F)c5)c(Cl)c4)c3c2)o1 | cell-free assay | 0.5 µM | remaining signal | 98.6% |
| Cc1noc([C@H]2C[C@@H](c3ccc(C(F)(F)F)cc3)CN(C(=O)N3CCS(=O)(=O)C3)C2)n1 | cell-free assay, competition with immobilised ligand | 1 µM | remaining binding | 100% |
| CC(C)(C)c1nc2c(s1)c1nc(N)ncc1c1ccc(NS(=O)(=O)c3c(F)cccc3F)c(F)c12 | enzyme activity, inhibitor, radiometric | 1 µM | remaining activity | 80% |
| O=C1NC(c2ccccn2)Sc2ccccc21 (stereo not shown) | cell-free assay, competition with immobilised ligand | 1 µM | remaining binding | 100% |
| Cc1cc(NC(=O)c2cccc3cc(-c4cccc5[nH]nc(N)c45)ccc23)ccc1F | enzyme activity, inhibitor | 0.1 µM | activity vs control | 123% |
